Data set [1] has as its system BE(2)-C. Description: Antitumor activity against human BE(2)-C cells xenografted with NCR nu/nu mouse assessed as tumor volume at 8.4 +/- 0.3 mBq administered intratumorally after 1 day (reference value: 0.39 +/- 0.15 cm3). It is filed as functional. The method, boiled down:
(§1)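 Athymic Ncr nu/nu female and male mice bearing subcutaneous BE(2)-C xenografts were randomized by lottery into untreated control and treatment groups. Treatment was a single intratumor injection of 8.4 ± 0.3 MBq/mouse. Tumor volumes were followed to day 7 (controls) or day 14. Doubling times were calculated from day 0 to 7 and day 0 to 14. Values are average ± std err.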
For orientation: A xenograft is tissue or cells of one species grown in another, often human tumour cells in immunodeficient mice.

Data set [2] is described as follows: Drug uptake in human BE(2)-C cells assessed as level of 125I-incorporation into DNA after 1 hr and followed by compound washout with non-radioactive medium/PBS and measured immediately by gamma counting method relative to control. Format: ADME, cell-based. The gist of the method:
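BE(2)-C cells were treated with radioiodinated guanidine for 1 h, washed with nonradioactive medium and PBS. They were processed immediately or returned to the incubator for a further 23 h. 125I in the DNA fraction was gamma-counted. Values are average (n ≥ 3) ± SD.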

A short description of data set [3]: Stability in human serum assessed as intact compound level after 5 mins by HPLC analysis. The settings on record: read-out: Stability. Format: ADME, cell-free. The method, boiled down: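 Radioiodinated guanidines were incubated in mouse, human or pig serum and analyzed by radio-HPLC on a C18 column at 0.8 mL/min. The gradient was 0–95% CH3CN over 50 min, then 95% for 20 min. Intact compound was fitted to monoexponential degradation to give half-life. Values are average ± std err.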

The subject of data set [4] is SK-N-SH. Description: Antiproliferative activity against human SK-N-SH cells assessed as cell viability at 180 kBa/ml after 24 hrs by trypan blue assay relative to control. It is filed as functional. The gist of the method:
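Cell survival was scored by trypan blue exclusion 24 h after exposing SK-N-SH cells to radioiodinated guanidine at varied extracellular concentrations. Values are average (n ≥ 3) ± SD.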

The nature of data set [5]: Ratio of tumor to blood concentration in NCR nu/nu mouse xenografted with human BE(2)-C cells at 0.33 +/- 0.05 MBq administered intratumorally after 24 hrs by gamma counting method. Format: ADME, tissue-based. The settings on record: tumour, other. The gist of the method: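 Athymic Ncr nu/nu female and male mice bearing subcutaneous BE(2)-C xenografts received intratumor injections of the 125I agent. Tissues, tumor and blood were collected at 24 h and counted for radioactivity, expressed as %ID/g. Tumor-to-blood ratios were derived.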

The target in data set [6] is T1, Sodium-dependent noradrenaline transporter (Homo sapiens, UniProt P23975). Briefly: Substrate activity at NET in human SK-N-SH cells assessed as inhibition of drug uptake by measuring MIBG IC50 incubated for 1 hr in presence of nonradioactive MIBG at 4 degC by filtration based gamma counting method. It is filed as cell-based. The gist of the method:
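This was a cell-suspension competition assay. SK-N-SH cells in suspension were incubated with 125I-guanidine and graded nonradioactive MIBG, and uptake was read by filtration and γ-counting. Runs were done at 37 °C, or at 4 °C after cooling the cells on ice. The MIBG IC50 was estimated from the inhibition curves.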

Data set [7] has as its system SK-N-SH. Description: Anticlonogenic activity against human SK-N-SH cells assessed as number of colonies at 40 +/- 0.5 kBq/mL kBq/mL after 24 hr by crystal violet staining based assay. It is filed as functional. The gist of the method: (§2)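 SK-N-SH cells exposed for 1 h to 125I-MIBG (39.3 ± 0.3 kBq/mL extracellular) or IDG (40 ± 0.5 kBq/mL). For the 1 h group, cells were washed with nonradioactive medium and PBS, harvested with trypsin and replated for the clonogenic assay. For the 24 h group, cells were washed, given fresh nonradioactive medium and incubated a further 23 h before plating. Colonies were counted.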

In data set [8] the test system is SK-N-SH. Briefly: Antiproliferative activity against human SK-N-SH cells assessed as intracellular concentration of 125I required to show 63% inhibition after 24 hrs. Format: cell-based. The gist of the method: (§3)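 D37 (63% kill) was estimated for SK-N-SH cells treated 24 h with IDG. It is expressed as extracellular (kBq/mL) or intracellular (mBq/cell) 125I. Survival was assessed by trypan blue and clonogenic assays. Values are average (std error).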

Data set [9] has as its target T1, Sodium-dependent noradrenaline transporter. Description: Substrate activity at NET in human SK-N-SH cells assessed as inhibition of drug uptake by measuring MIBG IC50 incubated for 1 hr in presence of nonradioactive MIBG by gamma counting method. It is filed as cell-based. The gist of the method:
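Exponentially growing SK-N-SH monolayers (endogenous NET) were exposed for 1 h to 125I-labelled guanidine plus nonradioactive MIBG over a range of concentrations. Cell-associated 125I was counted in a γ-counter, and the MIBG IC50 was estimated.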

Data set [10] is described as follows: Toxicity in NCR nu/nu mouse xenografted with human BE(2)-C cells assessed as effect on hemoglobin level at 8.41 +/- 0.32 mBq measured up to 166 hrs. The method, boiled down:
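Athymic Ncr nu/nu female and male mice bearing subcutaneous BE(2)-C xenografts were randomized by lottery to untreated control or a single intratumor injection of 125I-guanidine (8.4 ± 0.3 MBq/mouse). Blood hemoglobin was measured in both groups and compared with the normal adult mouse range. Treated mice were terminated 14 days after injection.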

Data set [11] can be described thus: Partition coefficient, logP of compound. Format: physicochemical. The settings on record: octanol/water.
Data set [12] concerns BE(2)-C. Description: Antiproliferative activity against human BE(2)-C cells assessed as intracellular concentration of 125I required to show 63% inhibition after 1 hr. It is filed as cell-based. The gist of the method:
(§4)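 BE(2)-C cells were treated for 1 h with several IDG concentrations, washed extensively, harvested with trypsin and replated for clonogenic assay. Cellular 125I uptake was measured per cell. D37 (63% kill) was estimated from survival versus extracellular concentration or intracellular content (mBq/cell). Values are average (std error).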

For data set [13], the system named is SK-N-SH. Description: Anticlonogenic activity against human SK-N-SH cells assessed as number of colonies at 40 +/- 0.5 kBq/mL kBq/mL after 1 hr by crystal violet staining based assay. It is filed as functional. The gist of the method: as §2
The nature of data set [14]: Drug uptake in human SK-N-SH cells assessed as level of 125I-incorporation into DNA incubated 1 hr followed by compound washout with non-radioactive medium/PBS and measured after 23 hrs by gamma counting method relative to control. It is filed as ADME, cell-based. The method, boiled down: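 SK-N-SH cells exposed to the 125I-labelled guanidine for 1 h, then washed with nonradioactive medium and PBS. Cells were either processed at once (1 h) or given fresh nonradioactive medium and returned to the incubator for 23 h (24 h). Subcellular fractions (cytoplasm, DNA) were counted by γ-counter. Values are mean and SD, n ≥ 3.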

Data set [15] relates to BE(2)-C. Briefly: Antiproliferative activity against human BE(2)-C cells assessed as extracellular concentration of 125I required to show 63% inhibition after 1 hr. Format: cell-based. The gist of the method: as §4
Data set [16] in a line: Dissociation constant, pKa of compound. It is filed as physicochemical.
Data set [17] concerns SK-N-SH. Description: Antiproliferative activity against human SK-N-SH cells assessed as extracellular concentration of 125I required to show 63% inhibition after 24 hrs. It is filed as cell-based. The gist of the method: as §3
Data set [18] deals with BE(2)-C. Description: Antitumor activity against human BE(2)-C cells xenografted with NCR nu/nu mouse assessed as tumor volume at 8.4 +/- 0.3 mBq administered intratumorally after 14 days (reference value: […]). Format: functional. The gist of the method: as §1

Structures are written as SMILES.

T1 sequence (P23975 whole entry): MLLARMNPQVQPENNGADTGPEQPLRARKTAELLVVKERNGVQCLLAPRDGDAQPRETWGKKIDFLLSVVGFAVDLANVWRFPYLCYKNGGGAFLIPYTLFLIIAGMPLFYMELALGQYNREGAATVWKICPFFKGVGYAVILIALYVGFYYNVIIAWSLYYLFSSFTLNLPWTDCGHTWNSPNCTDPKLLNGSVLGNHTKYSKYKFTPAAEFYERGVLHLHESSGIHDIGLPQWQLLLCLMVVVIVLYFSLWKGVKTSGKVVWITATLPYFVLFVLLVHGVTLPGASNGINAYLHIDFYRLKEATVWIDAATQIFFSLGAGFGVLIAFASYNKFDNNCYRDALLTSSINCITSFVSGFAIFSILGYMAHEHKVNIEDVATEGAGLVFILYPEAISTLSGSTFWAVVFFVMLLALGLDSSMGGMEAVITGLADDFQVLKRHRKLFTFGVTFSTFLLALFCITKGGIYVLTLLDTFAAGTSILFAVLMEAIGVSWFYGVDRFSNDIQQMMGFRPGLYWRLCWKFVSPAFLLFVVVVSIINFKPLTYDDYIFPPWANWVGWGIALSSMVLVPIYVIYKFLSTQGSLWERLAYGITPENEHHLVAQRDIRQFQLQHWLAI

On to `N=C(N)NCCCCCC(=O)O[C@H]1C[C@H](n2cc([125I])c(=O)[nH]c2=O)O[C@@H]1CO`, for which the Activity is 0.42 cm3 with BE(2)-C [1]; 60% in the data set with SK-N-SH [4]; 97 in the data set with SK-N-SH [7]; 1.2 mBq with SK-N-SH [8]; “Non-Toxic” in data set [10]; 0.91 mBq with BE(2)-C [12]. Moreover, the Activity is reported as 163 in the data set on SK-N-SH [13], 398 kBq/ml in the data set on BE(2)-C [15], 15.6 kBq/ml with SK-N-SH [17] and 2.55 cm3 in the data set on BE(2)-C [18]. For the same compound, the Drug uptake is 93% in [2] and greater than 97% in data set [14]. In data set [3], the remaining at 5 min came to 93%. For the same compound, the Ratio in data set [5] stood at 161. Further, the concentration for half-maximal inhibition (IC50) in data set [6] worked out at 22 µM; in data set [9] it was 76.2 µM. In data set [11], this compound gave a logP of -0.2. The compound also had a pKa in data set [16] of 12.1.

Broadly, the IC50 is the concentration at which inhibition is half-maximal. For orientation: logP means a log measure of how a compound divides between an organic and an aqueous phase. Usually pKa stands for the pH at which an ionisable group is half protonated. High values mean a group that holds its proton tightly, low ones a group that gives up its proton readily.

(Values after ChEMBL document CHEMBL4402514, “Norepinephrine-Transporter-Targeted and DNA-Co-Targeted Theranostic Guanidines” (J Med Chem, 2020).)
